# Rows were chosen to be rich in hits. Some 2.1% of all compounds tested hit in one or more screens of this group.
# TbHK1 inh: Trypanosoma brucei hexokinase 1 inhibitors, primary screen, biochemical, G6PDH-coupled NADH absorbance, MLSCN library; recombinant TbHK1, G6PDH-coupled NADH A340; 0.11% of 220,000 active; inhibition, % at 10 µM; hexokinase 1 [Trypanosoma brucei];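 active = inhibition of 50% or more in the single-dose primary screen; inactive = inhibition below 50%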
# RanGTP-Imp inh: inhibitors of RanGTP-importin-beta interaction, primary screen, biochemical, FRET, CFP-Ran, YFP-importin-beta, homogeneous. Ran GTPase (GTP-bound) - importin-beta complex. cell-free CFP-Ran/YFP-importin-beta FRET ratio. inhibition, % (no concentration beside the values). 1.1% of 300,000 active;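 active = more than half of the replicate wells show a fall in the fluorescence ratio signal beyond about 16%, limit read from the data, passing the limit was not always enough; inconclusive = exactly half of the replicate wells pass the set limit; inactive = fewer than half of replicates pass the limit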;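 also: 0% = DMSO wells and 100% = Ran loaded with GDP instead of GTP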
# Runt-SMMHC FRET: inhibitors of RUNX1 Runt–CBFb-SMMHC binding, primary screen, biochemical, FRET, Cerulean-Runt, Venus-CBFb-SMMHC, uHTS | Cerulean-Runt/Venus-CBFb-SMMHC FRET ratio 530/480, 1 h | Runt-related transcription factor 1 (Homo sapiens) + Core-binding factor subunit beta … | 0.74% of 220,000 active | inhibition, % at 20 µM | AID 1434, 2008;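 active = mean inhibition across duplicate retests at 20 µM reaching about 50%, limit read from the data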;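 also: 0% = DMSO wells and 100% = wells with excess untagged CBFb-SMMHC; inhibitors lower the FRET ratio by blocking Runt binding to CBFb-SMMHC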
# Hck Nef HTS: inhibitors of Nef-activated human Hck kinase, primary screen, biochemical, Z-Lyte FRET, 384-well, Hck-YEEI; AID 463187, 2010; Recombinant Hck-YEEI plus Nef, Z-Lyte FRET kinase assay; inhibition, % at 20 µM; 0.68% of 220,000 active;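 active = Hck-Nef kinase inhibition above about 50%, limit read from the data; inactive = inhibition below that limit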;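 also: 0% = DMSO with Hck plus Nef and 100% = Hck alone without Nef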
# Runt-CBFb FRET: inhibitors of RUNX1 Runt–CBFb binding, primary screen, biochemical, FRET, Cerulean-Runt, Venus-CBFb, uHTS. Cerulean-Runt/Venus-CBFb FRET ratio 530/480, 1 h. 0.46% of 220,000 active. AID 1496, 2009. Runt-related transcription factor 1 (Homo sapiens) + Core-binding factor subunit beta …. inhibition, % at 20 µM;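 active = inhibition over about 50% at 20 µM in the single-dose screen, limit read from the data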;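 also: 0% = DMSO wells and 100% = excess unlabeled CBFb competitor control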
#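 Reagent – Venus-CBFb binding partner, 100 nM · Assay system – Cerulean-tagged RUNX1 Runt domain (FRET donor) fusion protein · Input – 100 nM per protein · Incubation – two 1 h room-temperature incubations shielded from light · Measured by – FRET fluorescence · Medium – Tris buffer pH 7.5 with salts and BSA · Benchmarks – unlabeled CBFb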
# p97 inhibitor: inhibitors of human p97 ATPase, primary screen, biochemical; recombinant p97 ATPase, Kinase-Glo ATP luminescence, 3 h; 0.42% of 220,000 active; inhibition, % at 8 µM; Transitional endoplasmic reticulum ATPase (Homo sapiens), P55072; in the data active = inhibition above about 15%;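 also: 0% = DMSO vehicle and 100% = wells lacking enzyme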
# Target sequence (P55072 whole entry, looked up): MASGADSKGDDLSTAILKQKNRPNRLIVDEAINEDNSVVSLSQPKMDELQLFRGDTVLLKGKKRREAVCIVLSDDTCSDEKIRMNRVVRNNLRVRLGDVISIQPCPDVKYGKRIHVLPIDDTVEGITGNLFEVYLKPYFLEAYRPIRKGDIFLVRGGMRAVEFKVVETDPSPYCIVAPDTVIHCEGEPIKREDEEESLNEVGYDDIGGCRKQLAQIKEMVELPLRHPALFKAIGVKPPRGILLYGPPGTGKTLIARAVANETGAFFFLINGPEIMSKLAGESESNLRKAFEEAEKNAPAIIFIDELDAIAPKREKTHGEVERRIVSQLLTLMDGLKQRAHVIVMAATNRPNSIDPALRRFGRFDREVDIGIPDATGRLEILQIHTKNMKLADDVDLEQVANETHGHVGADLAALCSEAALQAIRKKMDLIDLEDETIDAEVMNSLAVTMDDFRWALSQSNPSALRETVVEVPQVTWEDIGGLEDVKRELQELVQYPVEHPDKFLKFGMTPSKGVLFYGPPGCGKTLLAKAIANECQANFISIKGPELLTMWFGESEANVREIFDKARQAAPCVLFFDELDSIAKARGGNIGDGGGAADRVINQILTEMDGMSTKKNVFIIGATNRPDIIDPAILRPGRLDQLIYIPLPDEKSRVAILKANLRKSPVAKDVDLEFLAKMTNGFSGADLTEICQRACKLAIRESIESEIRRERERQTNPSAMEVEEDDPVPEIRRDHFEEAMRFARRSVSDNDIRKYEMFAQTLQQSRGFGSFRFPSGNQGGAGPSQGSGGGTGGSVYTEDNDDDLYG
# * marks the source's active call; other numbers are inactive results; ? = inconclusive; · = no result given.
SMILES,TbHK1 inh,RanGTP-Imp inh,Runt-SMMHC FRET,Hck Nef HTS,Runt-CBFb FRET,p97 inhibitor
Nc1c(Cl)ncnc1N/N=C/c1ccc2ccccc2n1,43.0,·,-12.6,6.0,-11.3,4.9
Fc1ccc(Br)cc1C1C=C(c2ccc(Br)s2)Nc2ncnn21 (stereo unspecified),-8.2,-67.5,-38.2,-0.2,3.1,5.3
O=C(c1ccco1)[C@@H]1[C@@H]2C(=O)N(c3ccc(Br)cc3)C(=O)[C@@H]2C2c3ccccc3C=CN21 (stereo partly specified),-10.0,·,-55.5,1.1,-19.5,2.3
CCCOc1cccc(C2C(C(=O)c3ccco3)=C(O)C(=O)N2CCN(CC)CC)c1 (stereo unspecified),-17.3,2.3,0.7,-0.3,-0.4,-6.3
CC(C)C[C@@H]1NC(=O)[C@H](Cc2ccc(O)cc2)NC(=O)c2cc([N+](=O)[O-])cc(I)c2NCCC[C@@H](C(N)=O)NC1=O,-4.1,·,-8.1,-3.6,-4.1,15.5*
CCN1CCS/C1=C\C=C\C1=[N+](CC)CCS1,7.6,6.4,·,-71.9,128.1*,4.7
Cc1ccccc1-n1c(=O)cc(N2CCc3ccccc3C2)[nH]c1=O,-2.4,52.9*,75.6*,-3.4,37.1,0.5
O=S(=O)(Nc1ccccc1Cl)c1cc(NC(=S)NCCN2CCOCC2)ccc1Cl,·,-5.7,·,·,·,·
CCn1c(C)cc2c(c1=O)C(c1ccccc1)C(C(=O)OC)=C(N)O2 (stereo unspecified),0.5,42.5*,1.3,2.9,-2.3,3.1
CC1CN(C(=O)c2cc3c(=O)n4ccccc4nc3n2C)CC(C)O1 (stereo unspecified),·,5.8,·,·,·,·
Cc1cccc2cc(C#N)c(NCCNC(=O)NC3CCCCC3)nc12,-0.7,2.6,75.1*,8.9,54.9*,-4.7
Cc1cc(C)n(-c2nc3ccccc3nc2Nc2ccc3[nH]c(=O)[nH]c3c2)n1,-6.1,31.8*,-7.6,-1.3,-2.8,4.7
COc1ccc(C(=O)NCCNc2nc3c(C)cccc3cc2C#N)cc1OC,·,39.5*,·,·,·,·
Cc1ccc2cc(C#N)c(NCCNC(=O)C3CCC3)nc2c1C,2.9,19.3*,78.3*,8.0,37.9,3.7
c1ccc(-c2nc(-n3nc4ccccc4n3)nc3ccccc23)cc1,-8.9,3.3,-0.2,8.6,-3.5,-4.6
COC(=O)c1cc2c(ccc3ccccc32)oc1=O,·,84.3*,·,·,·,·
CCOC(=O)CSCc1c(C#N)c2ccccc2n1C,-5.7,·,-1.3,-1.1,0.3,-5.4
CSc1ccc(/C=N\Nc2nncn2N)cc1,·,-1.4,·,·,·,·
CCOC(=O)c1cc2c(ccn2C)n1CC(=O)N1CCCC(C)C1 (stereo unspecified),-5.7,23.7*,-14.6,1.1,23.0,0.9
Nc1[nH]nc2nc3ccccc3cc12,-3.0,-1.1,-4.5,32.0,1.0,5.2
CCOCCCn1c(=N)c(S(=O)(=O)c2ccc(C)cc2)cc2c(=O)n3cc(C)ccc3nc21,·,158.2*,·,·,·,·
CN(CC(=O)Nc1cccc(F)c1)C(=O)c1cc(S(=O)(=O)N2CCCCC2)ccc1N1CCOCC1,·,2.7,·,·,·,·
Cc1ccc2cc(C#N)c(N3CCN(C(=O)c4ccccc4)CC3)nc2c1,·,7.1,·,·,·,·
N#Cc1c(N)n(C2CCCCC2)c2nc3ccccc3nc12,-2.6,42.8*,58.3*,11.7,78.3*,-2.0
Cc1nc(CSc2n[nH]c(=O)n2-c2cccc(F)c2)cs1,0.1,3.6,1.0,8.5,3.3,6.0
SMILES,TbHK1 inh,RanGTP-Imp inh,Runt-SMMHC FRET,Hck Nef HTS,Runt-CBFb FRET,p97 inhibitor
Cc1ccccc1-n1c(O)c(/C=C/C=Nc2ccccc2)c(=O)[nH]c1=O,-42.4,20.2*,76.2*,2.8,28.7,3.4
C=CC1CN(C(=O)OCC(Cl)(Cl)Cl)C2CC3c4ccc(OC)cc4NC3C3CC1C2CO3 (stereo unspecified),·,-1.3,·,·,·,·
O=C(Cc1c[nH]c2ccccc12)NCc1ccco1,0.2,-1.9,0.6,25.6,1.3,3.4
CCCCCCNC(=O)C(C#N)c1nc2ccccc2nc1N1CCCC1 (stereo unspecified),14.5,24.5*,-100.5,-1.1,-5.3,-8.4
Cc1[nH][nH]c(=O)c1C(c1c(C)[nH][nH]c1=O)c1cn(Cc2cccc3ccccc23)c2ccccc12,-4.7,·,-5.9,-0.5,-1.3,26.7*
Cc1[nH]c2c(C)cccc2c1CCNC(=O)c1ccc2c(c1[N+](=O)[O-])C(=O)c1ccccc1C2=O,-9.7,-2.2,5.6,1.9,14.2,14.6*
O=C(CSc1ccc2nnc(-c3ccccn3)n2n1)NCC1CCCO1 (stereo unspecified),-11.4,-1.4,-2.7,2.0,2.3,6.3
Cc1sccc1C1C(C#N)=C(N)SC(N)=C1C#N,-14.6,68.1*,40.7,17.4,46.4,3.6
Cc1cc(=O)oc2c(CN3CCCC3)c(O)c(Cl)cc12,·,6.5,·,·,·,·
CCc1cc(=O)oc2c(C)c(O)c(CN(C)C)cc12,-29.5,37.9*,62.5*,34.4,-43.4,0.0
CN1/C(=C\C(=O)Nc2ccc(F)cc2)C(C)(C)c2ccccc21,-25.2,-0.1,-5.5,-0.4,-1.6,8.5
Cc1cccn2cc(CCNC(=O)c3cccs3)nc12,-10.0,-2.4,-7.2,5.6,-0.6,4.6
CCc1ccc(S(=O)(=O)Nc2cc(SCC(=O)O)c(O)c3ccccc23)cc1,3.8,0.1,6.0,18.1,25.7,7.0
O=C(O)CCC(=O)N1CCN(c2nc(-c3ccccc3)c3ccccc3n2)CC1,·,11.8,·,·,·,·
O=c1c2c([nH]c3ccccc13)CCC2,·,0.3,·,·,·,·
CCn1c(=N)c(S(=O)(=O)c2ccccc2)cc2c(=O)n3ccccc3nc21,-1.2,169.8*,90.5*,18.4,20.6,-2.0
O=c1cc(-c2ccccc2Cl)oc2cccc(O)c12,0.8,-1.2,-0.5,-8.4,-0.9,-1.1
Cn1c(CNC(=O)c2ccccc2F)nnc1SCC(=O)c1ccccc1,·,3.0,·,·,·,·
C/C(CC(=O)Nc1ccc(F)cc1)=N\NC(=O)c1ccccn1,-2.3,179.2*,0.6,32.4,0.9,4.3

# Bioassay records deposited in PubChem BioAssay by several laboratories.
